In PubChem BioAssay AID2727 (Broad Institute, 2010) one finds inhibition data, which are given here for 16 compounds.

This is one part of the list. Activity calls are given as the source filed them.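 How the source made its calls: active means inhibition above about 80% in every replicate, not just on average (limit read from the data); inconclusive means at least half of replicates past the limit, but not all; inactive means fewer than half of replicates past the limit.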

A short description of the assay: luminescence inhibition in constitutive-on V. harveyi, confirmation, counter-screen for LuxS inhibitor project, strain BB721, luminescence readout (AID 2727). As to conditions: Vibrio harveyi BB721 luminescence, 9 h; at 7.5 µM; active compounds read high. An outline of the steps: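 Material: Vibrio harveyi BB721, quorum sensing constitutively active; times: 9 h, 30 °C; compound: 45 nL per well from 10 mM compound stock; read-out basis: luminescence reduction; medium: AB (autoinducer bioassay) growth medium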
Take `COC(=O)c1ccc(SCc2ccccc2)nc1`: the inhibition was 96.4% (active).

Consider `Cc1ccc(NS(=O)(=O)c2ccc3c(c2)NC(=O)CO3)cc1`, for which the inhibition is 92% (active).

On to `CC(=O)c1cccc(OCc2cc(C(=O)NC(C)Cc3cccnc3)no2)c1` (stereo unspecified), for which the inhibition is 92.4% (active).

In the case of `COc1cccc(NC(=O)NCc2ccc(F)cc2)c1`, the inhibition is 94.6% (active).

On to `Cc1cccc(CSc2ccc(-c3cccs3)nn2)c1`, for which the inhibition was 94.7% (active).

Turning to `Cc1ccc(Cc2nc(-c3cccc(C)c3)no2)cc1`, the inhibition was 92.5% (active).

For the compound `Cc1cc(C(=O)OCC(=O)Nc2ccc(F)c(F)c2)c(C)o1`, the inhibition was 97.5% (active).

On to `COc1ccc(/C(N)=N/OC(=O)Cc2ccccc2)cc1`, for which the inhibition is 93.6% (active).

Regarding `Cc1ccsc1C(=O)OCC(=O)c1cc2ccccc2o1`, the inhibition was 95.1% (active).

Consider `O=C(/C=C/c1ccc2c(c1)OCCO2)c1ccc(O)cc1`, for which the inhibition is 93.3% (active).

Consider `CCOc1ccc(/C=N/NC(N)=S)cc1`, for which the inhibition is 92.7% (active).

Take `N/C(=N\OC(=O)CCc1ccccc1)c1cccnc1`: the inhibition is 91.1% (active).

`O=C(COC(=O)C1CCCCC1)Nc1ccc([N+](=O)[O-])cc1`: the inhibition is 93.7% (active).

As for `S=C(NCc1ccc(Cl)cc1)NC1CCCCC1`, the inhibition was 94.1% (active).

As to `Cc1cc(CN(C)C(=O)c2cc(COc3ccc(C)c(C)c3)on2)n[nH]1`, the inhibition is 96% (active).

With `O=C(/C=C/c1ccc2c(c1)OCO2)NCc1ccc(F)cc1`, the inhibition was 94% (active).

A word on the inhibition: it is the change of the read-out against control, counted positive when it falls.
